{
  "source": "the EternaBench riboswitch data",
  "key": {"[1]": {"tested_on": "MS2 coat protein", "experiment": "apparent Kd, MS2 coat protein; higher = weaker binding; RNA-MaP array; theophylline 2 mM where present", "procedure,_shortened": "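Stalled E. coli RNA polymerase transcribed the designs on Illumina sequencing-chip clusters. SNAP-549-labelled MS2 coat protein was titrated from 0.7 or 1.5 nM, doubling to 3 µM, without and then with constant ligand, in 100 mM Tris-HCl pH 7.5, 80 mM KCl, 4 mM MgCl2, BSA, DTT, yeast tRNA and Tween-20. Per-cluster binding curves were fitted to green signal normalised to red-channel RNA signal and control-cluster median Fmax. The apparent Kd is the median of the filtered fits.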"}, "[2]": {"tested_on": "MS2 coat protein", "experiment": "apparent Kd, MS2 coat protein; higher = weaker binding; RNA-MaP array", "procedure,_shortened": "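For each design, the apparent Kd is the median of binding-curve fits across its clusters. Designs measured on fewer than 10 clusters were dropped. The RNAs were transcribed from sequenced DNA templates on an Illumina sequencing chip and incubated at room temperature, with or without input ligand, with fluorescently labeled MS2 coat protein at 1.5 nM to 3 μM.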"}, "[3]": {"details": "designed as: OFF switch for theophylline, no ligand"}, "[4]": {"details": "ligand present: theophylline, designed as: OFF switch for theophylline"}, "[5]": {"details": "designed as: ON switch for theophylline, no ligand"}, "[6]": {"details": "ligand present: theophylline, designed as: ON switch for theophylline"}, "[7]": {"details": "designed as: OFF switch for flavin mononucleotide, no ligand"}, "[8]": {"details": "ligand present: flavin mononucleotide, designed as: OFF switch for flavin mononucleotide"}, "[9]": {"details": "designed as: ON switch for flavin mononucleotide, no ligand"}, "[10]": {"details": "ligand present: flavin mononucleotide, designed as: ON switch for flavin mononucleotide"}, "[11]": {"details": "designed as: ON switch for tryptophan, no ligand"}, "[12]": {"details": "ligand present: tryptophan, designed as: ON switch for tryptophan"}},
  "data": [
    {"sequence": "ACAUGAGGAUCACCCAUGUGGCGACUUGAUACCAGACCCGCACUAGUCCCUUGGCAGCAACUACGUGUGGGACACCCAUGUUAAG", "values": [
      {"measurement": "apparent Kd", "setting": "[1]; [3]", "result": 16.9, "unit": "nM"},
      {"measurement": "apparent Kd", "setting": "[1]; [4]", "result": 22, "unit": "nM"}
    ]},
    {"sequence": "GUUAUGGACCUGGAUACCAGCUGGUACAAGGGCGGUCUACAUGAGGAUCACCCAUGUGUCAGCCCUUGGCAGCCAGCAACCCACU", "values": [
      {"measurement": "apparent Kd", "setting": "[1]; [3]", "result": 9.88, "unit": "nM"},
      {"measurement": "apparent Kd", "setting": "[1]; [4]", "result": 11.4, "unit": "nM"}
    ]},
    {"sequence": "UGUAACAUGAGGAUCACCCAUGUAAGUGAUACCAGAUAAGUAGUAGUCCCUUGGCAGCAUAUUGGGAAAGUGUAUAGUCUAUAUU", "values": [
      {"measurement": "apparent Kd", "setting": "[1]; [5]", "result": 57.2, "unit": "nM"},
      {"measurement": "apparent Kd", "setting": "[1]; [6]", "result": 55.6, "unit": "nM"}
    ]},
    {"sequence": "ACGAACGAUAGUGAUACCAGACGUACAUGAGGAUCACCCAUGUUAUACACAUGGUUUAUUGUCCCUUGGCAGCACGAUAAGUUCG", "values": [
      {"measurement": "apparent Kd", "setting": "[1]; [3]", "result": 225, "unit": "nM"},
      {"measurement": "apparent Kd", "setting": "[1]; [4]", "result": 287, "unit": "nM"}
    ]},
    {"sequence": "UCGGCAGUGAACGAUACCAGCGUCACGUGGCCGGUGGUCACAUGAGGAUCACCCAUGUAACGCCCUUGGCAGCGUGCGCGUACCG", "values": [
      {"measurement": "apparent Kd", "setting": "[1]; [3]", "result": 23.9, "unit": "nM"},
      {"measurement": "apparent Kd", "setting": "[1]; [4]", "result": 129, "unit": "nM"}
    ]},
    {"sequence": "AAUUUGUCGGGUGAUACCAGCCUCGGCGCGUCUCGCGCUGAACAUGAGGAUCACCCAUGUGGCCCUUGGCAGCACAUGACAAAUC", "values": [
      {"measurement": "apparent Kd", "setting": "[1]; [5]", "result": 670, "unit": "nM"},
      {"measurement": "apparent Kd", "setting": "[1]; [6]", "result": 38.2, "unit": "nM"}
    ]},
    {"sequence": "UUUUAACAUGAGGAUCACCCAUGUAAUGAUACCAGAGACGAAAGUCUCCCUUGGCAGCAUAUAUCAUUACUCAUAGGAAACUAUG", "values": [
      {"measurement": "apparent Kd", "setting": "[1]; [5]", "result": 17.5, "unit": "nM"},
      {"measurement": "apparent Kd", "setting": "[1]; [6]", "result": 16, "unit": "nM"}
    ]},
    {"sequence": "AUCAAUGAUCGACAUGAGGAUCACCCAUGUGCUUGGCGACUAAGAAGGGCCAGGCCACCAAGGCGGCAGGAUAUUAGUAGGACC", "values": [
      {"measurement": "apparent Kd", "setting": "[2]; [7]", "result": 84.2, "unit": "nM"},
      {"measurement": "apparent Kd", "setting": "[2]; [8]", "result": 24.3, "unit": "nM"}
    ]},
    {"sequence": "UCAACAUGAGGAUCACCCAUGUCAUCGGCGUUCUCAGACACUAGAAGGAACAGGCGUAUCUGCGGUUAGGAUAUAGACACACAU", "values": [
      {"measurement": "apparent Kd", "setting": "[2]; [7]", "result": 31.3, "unit": "nM"},
      {"measurement": "apparent Kd", "setting": "[2]; [8]", "result": 31, "unit": "nM"}
    ]},
    {"sequence": "CACCCGUCGACUUAGGAUAUACUGUUGUGAACAUGAGGAUCACCCAUGUAUUAAGCUAGAACGAAGUAGAAGGAAGUUUUCCUUGC", "values": [
      {"measurement": "apparent Kd", "setting": "[2]; [9]", "result": 15.6, "unit": "nM"},
      {"measurement": "apparent Kd", "setting": "[2]; [10]", "result": 13.1, "unit": "nM"}
    ]},
    {"sequence": "GAACAUGAGGAUCACCCAUGUGCUAUUGGGAAUCGCGCUACAUAGGAUAUAGAGGCGACUGUACUCUAGAAGGAUGCUAGUUUC", "values": [
      {"measurement": "apparent Kd", "setting": "[2]; [7]", "result": 38.3, "unit": "nM"},
      {"measurement": "apparent Kd", "setting": "[2]; [8]", "result": 37.8, "unit": "nM"}
    ]},
    {"sequence": "GACGAGUAGACGGCCGCCACUAUGCUGCGCAGCCCUAGAAACGCACAUGAGGAUCACCCAUGUCUUAGGACCGGGUCGAACUUAA", "values": [
      {"measurement": "apparent Kd", "setting": "[2]; [11]", "result": 78.5, "unit": "nM"},
      {"measurement": "apparent Kd", "setting": "[2]; [12]", "result": 65.7, "unit": "nM"}
    ]},
    {"sequence": "GAAACAUUCCCGAGUUUCUACAUGAGGAUCACCCAUGUCCCAUAGGAUAUCUCUACCAGCCGCCGAGAGAAGGAUGUAGUCACU", "values": [
      {"measurement": "apparent Kd", "setting": "[2]; [9]", "result": 185, "unit": "nM"},
      {"measurement": "apparent Kd", "setting": "[2]; [10]", "result": 148, "unit": "nM"}
    ]},
    {"sequence": "GGCGACAUGAGGAUCACCCAUGUGACACCUCGAGGACCGGUACGGCCGCCACUCGUAACCUGCACUAUAGCUACCACGAUUAGCC", "values": [
      {"measurement": "apparent Kd", "setting": "[2]; [11]", "result": 193, "unit": "nM"},
      {"measurement": "apparent Kd", "setting": "[2]; [12]", "result": 42.4, "unit": "nM"}
    ]},
    {"sequence": "UGCCUAUACCAGAAGGGCGUACGGGAAAACAUGAGGAUCACCCAUGUGAGAUCAUCAUCGCUAGCGCAGGAUAUGGAAGUUCGG", "values": [
      {"measurement": "apparent Kd", "setting": "[2]; [7]", "result": 25, "unit": "nM"},
      {"measurement": "apparent Kd", "setting": "[2]; [8]", "result": 29.4, "unit": "nM"}
    ]},
    {"sequence": "GUAUUCAUGACGGCCGCCACUGCAAGCCUCCUCAUGGCAGAUUGACAUGAGGAUCACCCAUGUCUCAGGACCGGGUCUGGCAUCC", "values": [
      {"measurement": "apparent Kd", "setting": "[2]; [11]", "result": 188, "unit": "nM"},
      {"measurement": "apparent Kd", "setting": "[2]; [12]", "result": 171, "unit": "nM"}
    ]},
    {"sequence": "GCGGAACAUGAGGAUCACCCAUGUCAGGAUAUACGCACGGAGUAGGAGGAGGCCUAUGGUAGAAGGGACAGUGA", "values": [
      {"measurement": "apparent Kd", "setting": "[2]; [7]", "result": 10.8, "unit": "nM"},
      {"measurement": "apparent Kd", "setting": "[2]; [8]", "result": 10.2, "unit": "nM"}
    ]},
    {"sequence": "GUAACUCAGGUCAGGAUAUUCGAGUAAGGGAAAACGAAGAAGGGACAUGAGGAUCACCCAUGUAACACGACUAU", "values": [
      {"measurement": "apparent Kd", "setting": "[2]; [7]", "result": 18.1, "unit": "nM"},
      {"measurement": "apparent Kd", "setting": "[2]; [8]", "result": 86.3, "unit": "nM"}
    ]},
    {"sequence": "AUGUAGAAUCUAGGAUAUGCGAGAAACUGCGAAGCAGAAGGAGACUUGUACAUGAGGAUCACCCAUGUCCCGGGCGUCCCAACU", "values": [
      {"measurement": "apparent Kd", "setting": "[2]; [7]", "result": 17.7, "unit": "nM"},
      {"measurement": "apparent Kd", "setting": "[2]; [8]", "result": 24.2, "unit": "nM"}
    ]},
    {"sequence": "GCGGGACAUGAGGAUCACCCAUGUGAGGAUAUGUGCAGUGGCAGGGACAGUUAAAAGUACAGAAGGCACAGCCC", "values": [
      {"measurement": "apparent Kd", "setting": "[2]; [7]", "result": 19.7, "unit": "nM"},
      {"measurement": "apparent Kd", "setting": "[2]; [8]", "result": 17.6, "unit": "nM"}
    ]},
    {"sequence": "GUCGUAGGCUAAGGAUAUAGUGAAAGAGUGAAGGCCUGAUCAGACAUGAGGAUCACCCAUGUGAACUAGAAGGUAGGCAAGGCU", "values": [
      {"measurement": "apparent Kd", "setting": "[2]; [7]", "result": 13.5, "unit": "nM"},
      {"measurement": "apparent Kd", "setting": "[2]; [8]", "result": 12.5, "unit": "nM"}
    ]},
    {"sequence": "CCGACACAGAAGAAGGCUUUUGGUCUUAGCAGAAGAGGAUAUUCCUGUGUUCCGCGUACAUGAGGAUCACCCAUGUGUGAGCAC", "values": [
      {"measurement": "apparent Kd", "setting": "[2]; [7]", "result": 6.59, "unit": "nM"},
      {"measurement": "apparent Kd", "setting": "[2]; [8]", "result": 7.46, "unit": "nM"}
    ]}
  ]
}
